The values that follow come from publication PMC8808266 (Photochemistry and photobiology, 2021).

What all share (type): cell-based, human
Assay [1] concerns A549 cells. Nature of the assay: Colocalization / co-incubation with Cy3-cRGDfK. The following applies: co-incubation with 1 μM Cy3-cRGDfK, 1 μM probe, 30 min. The essentials:
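Live A549 cells at 70% confluency in chambered slides were co-incubated 30 min at 37 °C with 1 μM Cy3-cRGDfK plus 1 μM test compound in medium. They were then PBS-washed ×3, Hoechst-stained (3 μM, 10 min, RT) and imaged by epifluorescence (TxRed and Cy5.5 filters). After 10-pixel rolling-ball background subtraction, Pearson's correlation coefficient was computed and reported as average ± SEM.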

A further assay deals with OVCAR-4 cells. Nature of the assay: Fluorescence cell microscopy, probe uptake. The following applies: 1 μM probe, 30 min, 37 °C, compared to control probes. The essentials:
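OVCAR-4 cells were maintained in RPMI-1640 with 10% FBS, 1% L-glutamine and 0.1 mM NEAA (37 °C, 5% CO2), grown to 70% confluency in chambered slides, then given 1 μM probe in medium for 30 min at 37 °C. After 3 PBS washes, they were fixed in cold 4% PFA (20 min, RT), Hoechst-stained (3 μM, 10 min) and imaged by epifluorescence. Mean intensity: 200-pixel rolling-ball subtraction, auto-threshold, average ± SEM.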

Assay [2] relates to A549 cells. The experiment in a line: Competitive blocking study of probe uptake. The following applies: repeated many times using fixed and living cells; excess cRGDfK or Cilengitide. The essentials:
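A549 cells at 70% confluency on 8-well slides received 200 μM cRGDfK or 50 μM cilengitide 5 min before the test compound; the blocker stayed during a 30 min, 37 °C incubation with 1 μM test compound. Cells were then PBS-washed ×3, fixed in cold 4% PFA (20 min, RT), Hoechst-stained (3 μM) and imaged. Intensity came from 200-pixel rolling-ball background subtraction and auto-threshold, as average ± SEM.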

The test system of the next assay is HT-1080 cells. The experiment in a line: Fluorescence cell microscopy, probe uptake. The following applies: 1 μM probe, 30 min, 37 °C, compared to control probes. A digest of the protocol: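 HT-1080 cells were kept in EMEM with 10% FBS, 0.1 mM NEAA, 1.5 g/L bicarbonate, 1 mM pyruvate and 1% pen/strep (37 °C, 5% CO2), then grown to 70% confluency. They were exposed to 1 μM probe in medium for 30 min at 37 °C, washed ×3 with PBS, fixed in cold 4% PFA, Hoechst-stained and imaged (Cy5.5 filter). Intensity: rolling-ball background subtraction, auto-threshold, average ± SEM.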

DRGDG (bicyclic or more) [SF8(DRGDG)2]: the “cell uptake of probe in the presence of Cy3-cRGDfK” value in the assay on A549 cells [1] is reported as “did not reduce cell uptake”. The “probe uptake (mean fluorescence intensity of epifluorescence micrographs)” value with OVCAR-4 cells and in the assay on HT-1080 cells was “Enhanced uptake” in each case. The “cell uptake of probe in competition imaging experiments” value in the assay with A549 cells [2] is given as “not reduced”.
